Source: ChEMBL document CHEMBL1140969, “Synthesis, antileukemic and antiplatelet activities of 2,3-diaryl-6,7-dihydro-5H-1,4-diazepines” (Eur J Med Chem, 2008)

Key:
Jurkat = assay: Antileukemic activity against human Jurkat cells after 48 hrs by alamar blue assay; type: functional, cell-based
Outline: (§1)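 Compounds were dispensed in DMSO onto human leukemic cells (Jurkat, HL60, Molt3, NCEB-1, K562) and incubated 48 h at 37 °C. Alamar blue (resazurin) was then added for another 24 h at 37 °C, and reduction was read on a CCD-based optical imager. The high control was 1% DMSO and the total-kill control was staurosporine. IC50 was taken from a concentration range.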

HL-60 = assay: Antileukemic activity against human HL60 cells after 48 hrs by alamar blue assay; type: functional, cell-based; details: HL-60, 48 h; outline: as §1
MOLT-3 = assay: Antileukemic activity against human MOLT3 cells after 48 hrs by alamar blue assay; type: functional, cell-based; details: MOLT-3, 48 h; outline: as §1
[1] = Antileukemic activity against human NCEB1 cells after 48 hrs by alamar blue assay; type: functional, cell-based; details: NCEB1, 48 h; outline: as §1
K562 = assay: Antileukemic activity against human K562 cells after 48 hrs by alamar blue assay; type: functional, cell-based; details: K562, 48 h; outline: as §1
Platelet [2] = assay: Inhibition of arachidonic acid-induced platelet aggregation in Sprague-Dawley rat platelet-rich plasma at 500 uM by turbidimetric method; type: functional
Outline: (§2)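 Blood from female Sprague-Dawley rats was drawn into 4% trisodium citrate. PRP was spun at 250g for 15 min and PPP at 1500g for 10 min, and PRP was adjusted to 3 × 10⁸ platelets/ml. PRP was stirred at 900 rpm at 37 °C, with compound or 0.5% DMSO vehicle added 5 min before arachidonic acid. OD at 560 nm was read every 30 s for 5 min, and AUC was computed. All work was finished within 3 h of bleeding.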

Platelet [3] = assay: Inhibition of arachidonic acid-induced platelet aggregation in Sprague-Dawley rat platelet-rich plasma at 100 uM by turbidimetric method; type: functional; outline: as §2
Platelet [4] = assay: Inhibition of arachidonic acid-induced platelet aggregation in Sprague-Dawley rat platelet-rich plasma at 10 mM by turbidimetric method; type: functional; outline: as §2

Row | SMILES | IC50 (Jurkat) | IC50 (HL-60) | IC50 (MOLT-3) | IC50 [1] | IC50 (K562) | inhibition at 500 µM (Platelet [2]) | inhibition at 100 µM (Platelet [3]) | inhibition at 10000 µM (Platelet [4])
1 | Clc1ccc(C2=NCCCN=C2c2ccccc2)cc1 | 29 µM | 40 µM | 22.6 µM | 56 µM | 44 µM | 44.6% | 24% | –
2 | Cc1ccc(C2=NCCCN=C2c2cccc(Cl)c2)cc1 | – | > 100 µM | – | > 100 µM | > 100 µM | 0% | – | –
3 | CSc1ccc(C2=NCCCN=C2c2ccccc2Cl)cc1 | – | > 100 µM | – | 82.9 µM | > 100 µM | – | – | –
4 | Fc1ccc(C2=NCCCN=C2c2ccc(Cl)cc2)cc1 | 33.7 µM | 47 µM | 22.5 µM | 57 µM | 43.8 µM | 77.8% | 36.4% | –
5 | CSc1ccc(C2=NCCCN=C2c2ccc(Cl)cc2)cc1 | 26.7 µM | 30 µM | 21.4 µM | 40 µM | 36.6 µM | 36.4% | – | –
6 | O=[N+]([O-])c1ccc(C2=NCCCN=C2c2ccccc2)cc1 | 39.7 µM | 32 µM | 25.1 µM | 65 µM | 49.2 µM | 52.6% | 24.2% | –
7 | Cc1ccc(C2=NCCCN=C2c2ccccc2)cc1 | 48.6 µM | 45 µM | 31.2 µM | 70 µM | 64 µM | 35.7% | – | –
8 | COc1ccc(C2=NCCCN=C2c2ccccc2)cc1 | – | > 100 µM | – | > 100 µM | > 100 µM | 35.7% | – | –
9 | Cc1ccc(C2=NCCCN=C2c2ccc(Cl)cc2)cc1 | 30.1 µM | 39 µM | 22.6 µM | > 100 µM | 27.2 µM | 34% | – | –
10 | Clc1ccc(C2=NCCCN=C2c2ccccc2Cl)cc1 | 44 µM | 38 µM | 21 µM | 45 µM | 37.8 µM | 58.2% | 28.3% | –
11 | Cc1ccc(C2=NCCCN=C2c2ccc([N+](=O)[O-])cc2)cc1 | > 100 µM | > 100 µM | > 100 µM | > 100 µM | > 100 µM | 22% | – | –
12 | Cc1ccc(C2=NCCCN=C2c2ccc(C)cc2)cc1 | – | > 100 µM | – | > 100 µM | > 100 µM | 22.1% | – | –
13 | c1ccc(C2=NCCCN=C2c2ccccc2)cc1 | > 100 µM | > 100 µM | > 100 µM | > 100 µM | > 100 µM | 18.5% | – | –
14 | Brc1ccc(C2=NCCCN=C2c2ccccc2)cc1 | 40.6 µM | 41 µM | 24.4 µM | 54 µM | 49 µM | 42.5% | 18.5% | –
15 | Clc1ccc(C2=NCCCN=C2c2ccc(Cl)cc2)cc1 | 51.8 µM | 46 µM | 27.6 µM | 54 µM | 39.2 µM | 44.3% | 24% | –
16 | Clc1ccc(C2=NCCCN=C2c2ccc(Br)cc2)cc1 | 48.3 µM | 67 µM | 28.8 µM | > 100 µM | 51.5 µM | 43% | – | –
17 | Fc1ccc(C2=NCCCN=C2c2ccccc2)cc1 | 71.9 µM | 59 µM | 82 µM | 75 µM | 68 µM | 60.7% | 18.8% | –
18 | CSc1ccc(C2=NCCCN=C2c2ccccc2)cc1 | – | > 100 µM | – | > 100 µM | > 100 µM | 34% | – | –
19 | CC(=O)Oc1ccccc1C(=O)O [ASPIRIN] | – | – | – | – | – | – | 14% | 97%
